Experimental data taken from ChEMBL document CHEMBL1138502, “Discovery and biological evaluation of novel cyanoguanidine P2X(7) antagonists with analgesic activity in a rat model of neuropathic pain” (J Med Chem, 2009).

Columns and labels:
P2X purinoceptor 7 [1] = biological target: T1, P2X purinoceptor 7 (Rattus norvegicus, UniProt Q64663); assay: Antagonist activity at rat cloned P2X7 receptor expressed in HEK293 cells assessed as inhibition of calcium flux by FLIPR assay; assay type: functional, cell-based
T1 sequence (Q64663 whole entry): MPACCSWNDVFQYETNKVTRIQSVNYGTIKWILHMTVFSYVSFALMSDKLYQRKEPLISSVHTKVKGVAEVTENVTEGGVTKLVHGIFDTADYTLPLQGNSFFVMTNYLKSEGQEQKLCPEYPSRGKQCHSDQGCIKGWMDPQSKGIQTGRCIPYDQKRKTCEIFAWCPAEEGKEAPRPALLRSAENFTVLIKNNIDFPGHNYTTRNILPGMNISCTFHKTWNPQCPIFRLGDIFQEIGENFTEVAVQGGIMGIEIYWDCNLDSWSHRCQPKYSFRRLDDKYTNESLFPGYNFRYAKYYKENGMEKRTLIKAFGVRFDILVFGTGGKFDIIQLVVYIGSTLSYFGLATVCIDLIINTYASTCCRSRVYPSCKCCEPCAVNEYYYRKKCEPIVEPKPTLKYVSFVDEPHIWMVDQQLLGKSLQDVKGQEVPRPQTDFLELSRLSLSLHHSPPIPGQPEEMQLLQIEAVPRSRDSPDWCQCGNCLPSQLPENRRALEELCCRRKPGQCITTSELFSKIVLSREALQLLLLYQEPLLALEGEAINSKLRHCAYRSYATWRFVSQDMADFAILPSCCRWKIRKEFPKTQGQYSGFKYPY
Method in brief: (§1)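 Calcium influx read on a fluorometric imaging plate reader with Fluo-4 as the calcium-sensing dye. The P2X7 agonist was benzoylbenzoic ATP (BzATP). pIC50 values are the mean of two experiments unless otherwise indicated; some values are the mean of more than two experiments, with standard deviation shown.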

P2X purinoceptor 7 [2] = biological target: T2, P2X purinoceptor 7 (Homo sapiens, UniProt Q99572); assay: Antagonist activity at human cloned P2X7 receptor expressed in HEK293 cells assessed as inhibition of calcium flux by FLIPR assay; assay type: functional, cell-based; method in brief: as §1
T2 sequence (Q99572 whole entry): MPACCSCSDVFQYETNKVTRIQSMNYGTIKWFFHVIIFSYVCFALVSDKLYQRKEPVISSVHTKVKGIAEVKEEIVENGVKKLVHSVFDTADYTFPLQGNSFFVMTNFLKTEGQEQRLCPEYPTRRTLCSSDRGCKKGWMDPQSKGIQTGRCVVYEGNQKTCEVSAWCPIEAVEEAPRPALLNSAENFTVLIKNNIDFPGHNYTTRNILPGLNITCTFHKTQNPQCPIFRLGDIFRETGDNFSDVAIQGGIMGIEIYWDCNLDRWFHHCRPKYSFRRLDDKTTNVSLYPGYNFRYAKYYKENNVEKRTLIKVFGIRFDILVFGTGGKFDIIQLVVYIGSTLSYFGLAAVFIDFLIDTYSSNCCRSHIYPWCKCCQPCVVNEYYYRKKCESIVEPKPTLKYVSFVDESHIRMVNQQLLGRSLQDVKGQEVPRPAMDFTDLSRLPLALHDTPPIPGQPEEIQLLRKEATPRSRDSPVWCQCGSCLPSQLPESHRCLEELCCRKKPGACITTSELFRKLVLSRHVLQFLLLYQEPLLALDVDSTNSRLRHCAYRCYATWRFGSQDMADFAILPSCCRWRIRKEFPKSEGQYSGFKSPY

| Structure (SMILES) | IC50 (P2X purinoceptor 7 [1]) [nM] | IC50 (P2X purinoceptor 7 [2]) [nM] |
| --- | --- | --- |
| COc1ccc(CC(=O)NC(N/C(=N/C#N)Nc2cccc(F)c2F)C(C)(C)C)cc1OC (centres undefined) | 100 | 316 |
| Cc1ncccc1NC(=NC#N)NC(NC(=O)CCCCc1ccccc1)C(C)(C)C (centres undefined) | 50.1 | 63.1 |
| COc1ccc(CC(=O)NC(N=C(NC#N)Nc2cccc(C)c2)C(C)(C)C)cc1OC (centres undefined) | 39.8 | 1000 |
| Cc1ccccc1N/C(=N\C#N)NC(NC(=O)Cc1ccc2c(c1)OCO2)C(C)(C)C (centres undefined) | 39.8 | 50.1 |
| COc1ccc(CC(=O)NC(N=C(NC#N)NCc2ccccc2Cl)C(C)(C)C)cc1OC (centres undefined) | 200 | 631 |
| COc1ccc(CC(=O)NC(N=C(NC#N)Nc2cc(F)cc(F)c2)C(C)(C)C)cc1OC (centres undefined) | 316 | 398 |
| COc1ccc(CC(=O)NC(NC(=NC#N)Nc2ccccc2C)C(C)(C)C)cc1OC (stereo in doubt; (-)-13) | 501 | 5010 |
| COc1ncccc1NC(=NC#N)NC(NC(=O)c1ccc(Cl)cc1)C(C)(Cl)Cl (centres undefined) | 50.1 | 63.1 |
| O=C(CC12CC3CC(CC(C3)C1)C2)Nc1ccc2[nH]ncc2c1 | 501 | 158 |
| CC(Cl)(Cl)C(NC(=O)c1ccc(Cl)cc1)NC(=NC#N)Nc1cccnc1Cl (centres undefined) | 126 | 63.1 |
| COc1ccc(CC(=O)NC(N/C(=N/C#N)Nc2cccc3cccnc23)C(C)(C)C)cc1OC (centres undefined) | 158 | 1580 |
| COc1ccc(CCC(=O)NC(N=C(NC#N)Nc2ccccc2C)C(C)(C)C)cc1OC (centres undefined) | 316 | 200 |
| COc1ccc(CC(=O)NC(NC(=NC#N)Nc2cccnc2OC)C(C)(C)C)cc1OC (centres undefined) | 39.8 | 100 |
| CSc1ccc(CC(=O)NC(N=C(NC#N)Nc2cccnc2C)C(C)(C)C)cc1 (centres undefined) | 31.6 | 20 |
| COc1ccc(CC(=O)NC(N/C(=N/C#N)Nc2c(F)cccc2F)C(C)(C)C)cc1OC (centres undefined) | 31.6 | 200 |
| COc1ccc(CC(=O)NC(N/C(=N/C#N)Nc2cccnc2C)C(C)(C)C)cc1OC (centres undefined) | 158 | 251 |

| Structure (SMILES) | IC50 (P2X purinoceptor 7 [1]) [nM] | IC50 (P2X purinoceptor 7 [2]) [nM] |
| --- | --- | --- |
| CC(C)(C)C(NC(=O)Cc1cccc2ccccc12)NC(=NC#N)Nc1cccc2ncccc12 (centres undefined) | 31.6 | 31.6 |
| COc1ccc(CC(=O)NC(NC(=S)Nc2ccccc2C)C(Cl)(Cl)Cl)cc1OC (centres undefined) | 50.1 | 100 |
| COc1cc(OC)cc(C(=O)NC(N=C(NC#N)Nc2ccccc2C)C(C)(C)C)c1 (centres undefined) | 794 | 2510 |
| COc1ccc(CC(=O)NC(N=C(NC#N)Nc2cccc(F)c2)C(C)(C)C)cc1OC (centres undefined) | 79.4 | 3160 |
| COc1ccc(CCC(=O)NC(N/C(=N/C#N)Nc2ccccc2C)C(C)(C)C)cc1 (centres undefined) | 251 | 398 |
| COc1ccc(CC(=O)NC(N/C(=N/C#N)Nc2cccc3cnccc23)C(C)(C)C)cc1OC (centres undefined) | 31.6 | 251 |
| COc1ccc(CC(=O)NC(NC(=NC#N)Nc2c(F)cc(F)cc2F)C(C)(C)C)cc1OC (centres undefined) | 31.6 | 100 |
| CC(C)(C)C(NC(=O)CCCc1cccnc1)N/C(=N/C#N)Nc1cccc2ncccc12 (centres undefined) | 39.8 | 100 |
| Cc1ccccc1N/C(=N\C#N)NC(NC(=O)Cc1ccccc1)C(C)(C)C (centres undefined) | 316 | 31600 |
| Cc1ccc(CC(=O)NC(NC(=NC#N)Nc2cccnc2C)C(C)(C)C)cc1F (centres undefined) | 200 | 63.1 |
| COc1cc(CC(=O)NC(N/C(=N/C#N)Nc2ccccc2C)C(C)(C)C)cc(OC)c1 (centres undefined) | 63.1 | 251 |
| COc1ccc(CC(=O)NC(N=C(NC#N)Nc2ccc(F)c(F)c2)C(C)(C)C)cc1OC (centres undefined) | 50.1 | 794 |
| COc1ccc(CCCC(=O)NC(N/C(=N/C#N)Nc2cccnc2C)C(C)(C)C)cc1 (centres undefined) | 100 | 50.1 |
| COc1ccc(CC(=O)NC(N/C(=N/C#N)Nc2cccnc2Cl)C(C)(C)C)cc1OC (centres undefined) | 39.8 | 79.4 |
| COc1cc(OC)cc(C(=O)NC(N/C(=N/C#N)Nc2cccnc2C)C(C)(Cl)Cl)c1 (centres undefined) | 1000 | 200 |

Other lines, results leading:

| IC50 (P2X purinoceptor 7 [1]) [nM] | IC50 (P2X purinoceptor 7 [2]) [nM] | Structure (SMILES) |
| --- | --- | --- |
| 20 | 100 | COc1ccc(CC(=O)NC(N/C(=N/C#N)Nc2cc(F)ccc2F)C(C)(C)C)cc1OC (centres undefined) |
| 20 | 50.1 | COc1cc(OC)cc(C(=O)NC(NC(=NC#N)Nc2cccnc2OC)C(C)(Cl)Cl)c1 (centres undefined) |
| 31.6 | 63.1 | COc1ccc(CC(=O)NC(N/C(=N/C#N)Nc2ccccc2C)C(C)(C)C)cc1 (centres undefined) |
| 7.94 | 63.1 | COc1ccc(CC(=O)NC(NC(=NC#N)Nc2ccccc2Cl)C(C)(C)C)cc1OC (centres undefined) |
| 10 | 251 | COc1ccc(CC(=O)NC(N/C(=N/C#N)Nc2ccc(F)cc2F)C(C)(C)C)cc1OC (centres undefined) |
| 20 | 316 | COc1ccc(CC(=O)NC(N=C(NC#N)Nc2ccc(F)cc2)C(C)(C)C)cc1OC (centres undefined) |
| 25.1 | 158 | COc1ccccc1NC(=NC(NC(=O)Cc1ccc(OC)c(OC)c1)C(C)(C)C)NC#N (centres undefined) |
| 7.94 | 31.6 | COc1ccc(CC(=O)NC(NC(=NC#N)Nc2cccnc2OC)C(C)(Cl)Cl)cc1OC (centres undefined) |
| 31.6 | 794 | CCCCCC(=O)NC(N=C(NC#N)Nc1ccccc1C)C(C)(C)C (centres undefined) |
| 12.6 | 63.1 | COc1ccc(CC(=O)NC(NC(=NC#N)Nc2ccccc2C)C(C)(C)C)cc1OC (single isomer, unassigned; (+)) |
| 12.6 | 31.6 | COc1ccc(N/C(=N\C#N)NC(NC(=O)Cc2ccc(OC)c(OC)c2)C(C)(C)C)c(OC)n1 (centres undefined) |
| 25.1 | 79.4 | Cc1ccccc1NC(=NC(NC(=O)CCCc1ccccc1)C(C)(C)C)NC#N (centres undefined) |
| 31.6 | 79.4 | COc1ccc(CCCC(=O)NC(NC(=NC#N)Nc2ccccc2C)C(C)(C)C)cc1 (centres undefined) |
| 7.94 | 31.6 | CSc1ccc(CC(=O)NC(N=C(NC#N)Nc2ccccc2C)C(C)(C)C)cc1 (centres undefined) |
| 10 | 10 | CC(C)(C)C(N=C(NC#N)Nc1cccc2ncccc12)NC(=O)Cc1ccc2c(c1)OCCO2 (centres undefined) |
| 10 | 50.1 | COc1ccc(NC(=NC#N)NC(NC(=O)c2ccc(Cl)cc2)C(C)(Cl)Cl)c(OC)n1 (centres undefined) |
| 7.94 | 10 | CSc1ccc(CC(=O)NC(N=C(NC#N)Nc2cccc3ncccc23)C(C)(C)C)cc1 (centres undefined) |
| 20 | 79.4 | COc1ccc(CC(=O)NC(N=C(NC#N)Nc2cc(Cl)ccc2F)C(C)(C)C)cc1OC (centres undefined) |
| 20 | 63.1 | Cc1ccccc1N/C(=N\C#N)NC(NC(=O)Cc1ccc(Cl)cc1)C(C)(C)C (centres undefined) |
| 6.31 | 39.8 | CC(C)(C)C(NC(=O)Cc1ccc(C#N)cc1)N/C(=N/C#N)Nc1cccc2ncccc12 (centres undefined) |
| 20 | 2000 | COc1ccc(CC(=O)NC(N=C(NC#N)Nc2ccc(C)cc2)C(C)(C)C)cc1OC (centres undefined) |
